# Compound activity as filed in PubChem.
# M4 ag = CHRM4 agonism in calcium assay; P08173; CHO-K1 hM4/Gqi5, Fluo-8 calcium fluorescence; vehicle 0%, full acetylcholine response 100%; activation, % at 3 µM; 360,000 tested, 0.14% active;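 active means activation above the run mean over all test wells plus 3 SD, cut at about 32% in these data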;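 further: peak over basal fluorescence ratio per well then scaled between controls; 0% = DMSO wells and 100% = acetylcholine at EC100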
# CHRM5 antagonist = blocks acetylcholine activation of human M5 receptor; 360,000 tested, 0.59% active; P08912; AID 624040; CHO-hM5 cells, Fluo-8 calcium fluorescence, ACh EC80; inhibition, % at 3 µM;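 active means inhibition above a per-plate cutoff, the mean of that plate's test compounds plus 3 SD, cut at about 27% in these data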;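 further: 0% = acetylcholine EC80 with DMSO and 100% = DMSO without agonist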
# Target sequence (P08912 whole entry, looked up): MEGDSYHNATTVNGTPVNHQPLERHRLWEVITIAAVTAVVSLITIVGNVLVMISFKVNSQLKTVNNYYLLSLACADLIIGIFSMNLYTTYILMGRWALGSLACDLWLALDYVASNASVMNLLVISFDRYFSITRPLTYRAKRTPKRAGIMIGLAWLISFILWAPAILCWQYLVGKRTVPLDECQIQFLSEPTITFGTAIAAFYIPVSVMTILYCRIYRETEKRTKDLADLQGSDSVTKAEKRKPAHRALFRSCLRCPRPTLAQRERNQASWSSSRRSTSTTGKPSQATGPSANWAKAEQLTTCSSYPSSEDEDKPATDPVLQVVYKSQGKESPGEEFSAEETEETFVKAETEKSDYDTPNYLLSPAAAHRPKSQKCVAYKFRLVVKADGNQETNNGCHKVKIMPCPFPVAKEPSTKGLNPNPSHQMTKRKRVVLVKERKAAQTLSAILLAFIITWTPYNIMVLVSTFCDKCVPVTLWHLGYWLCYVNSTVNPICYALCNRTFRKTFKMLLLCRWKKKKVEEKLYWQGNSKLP
# M5 ag = agonists of human muscarinic M5 receptor (CHRM5); P08912; CHO-K1 hM5 cells, Fluo-8 calcium fluorescence; 0% DMSO wells, 100% maximal acetylcholine response; activation, % at 3 µM; 360,000 tested, 0.19% active; AID 624037;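 active means activation above the run's mean over test compounds plus 3 SD, cut at about 23% in these data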;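 further: signal is peak over basal fluorescence ratio across the kinetic read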
# M5 PAM = positive allosteric modulators of human muscarinic M5 receptor; CHO-K1 hM5, Fluo-8 calcium, ACh EC20 PAM; 0% = ACh EC20, 100% = ACh EC100; activation, % at 3 µM; 360,000 tested, 0.3% active; AID 624038;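 active means activation above the run cutoff, the mean activation of all test compounds plus 3 SD, cut at about 18% in these data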
#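 System: CHO-K1 cell line with stable human muscarinic M5 receptor expression | Also added: EC20 acetylcholine as agonist stimulus | Compound: One concentration, 3 µM final (nominal) | Timing: Fluo-8 loading 80 min at 37 °C plus 30 min room temperature | Measured by: Fluo-8 calcium dye fluorescence, kinetic read | Read-out basis: % activation, ACh-normalized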
# M4 PAM = potentiates acetylcholine response at human M4 receptor; 360,000 tested, 0.4% active; CHO-K1 hM4/Gqi5, Fluo-8 calcium fluorescence, ACh EC20; 0% = ACh EC20, 100% = maximal ACh; AID 624126; P08173; activation, % at 3 µM;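 active means activation above its plate's cutoff, the mean activation of sample wells plus 3 SD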
# CHRM4 antagonist = CHRM4 antagonism in calcium assay | P08173 | inhibition, % at 3 µM | 360,000 tested, 0.73% active | CHO-hM4 cells, ACh EC80, Fluo-8 calcium fluorescence;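 active means inhibition above its plate's cutoff, the mean inhibition of sample wells plus 3 SD, cut at about 27% in these data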;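 further: 0% = acetylcholine EC80 with DMSO and 100% = DMSO without agonist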
# The depositor's hits bear a star. Hits are enriched below; roughly 1.9% of the tested compounds scored in any of these assays.
SMILES,M4 ag,CHRM5 antagonist,M5 ag,M5 PAM,M4 PAM,CHRM4 antagonist
CCC1CCCCN1CCCNC(=O)CSc1nc2nc(C)c(Cc3ccc(C)cc3)c(C)n2n1 (stereo unspecified),1,8,-8,-9,-14,26*
Cc1ccc(C(C)C)c(OCC(=O)NNC(=O)Nc2ccccc2)c1,3,6,5,0,-7,6
O=C1/C(=C/c2ccc3c(c2)OCO3)SC(=S)N1CCC(=O)N(CCO)c1ccccc1,6,67*,82*,-14,-1,-7
COc1ccc(-c2cc(C(=O)Nc3cc(C)nn3-c3ccccc3)no2)cc1,0,-1,1,-5,18*,-2
O=C(NCC(=O)N(Cc1ccccc1)C(C(=O)NC1CCCC1)c1cccnc1)c1ccco1 (stereo unspecified),1,6,-6,8,18*,2
CCC(C)c1ccccc1NC(=O)C(C)OC(=O)CN1C(=O)NC(C)(C)C1=O (stereo unspecified),1,6,3,1,26*,-14
O=C(CSc1n[nH]c(=O)[nH]c1=O)Nc1ccc(SC(F)F)cc1,0,10,1,6,2,4
CCCNC(=O)N1c2ccccc2Sc2ccccc21,1,15,-20,-5,-9,0
COC(=O)C1=C(N)OC2=C(C(=O)CC(C)(C)C2)C1c1cccs1 (stereo unspecified),1,-1,-3,4,20*,-7
CN1CCN(c2ncnc3c2ncn3[C@H]2CN(Cc3ccc(C(=O)O)cc3)C[C@@H](CO)O2)CC1,1,1,-1,-6,18*,-19
COc1ccc(N=C2S/C(=C\c3ccc(N4CCOCC4)o3)C(=O)N2CCc2c[nH]c3ccccc23)cc1,8,11,10,-1,-13,45*
COc1ccc(S(=O)(=O)N2CCCC2)cc1NC(=O)c1ccccc1F,2,2,-2,2,4,-2
Cc1cccc(C)c1NC(=O)C(c1ccc(C#N)cc1)n1c(=O)c(-c2ccccc2)nc2ccccc21 (stereo unspecified),2,-7,1,7,23*,-3
O=C(/C=C/c1ccco1)N(Cc1cccc(Cl)c1)C1CCS(=O)(=O)C1 (stereo unspecified),18,27*,-5,-20,-20,-8
c1ccc(-c2nnc(-c3ccccc3)nn2)cc1,0,-4,5,6,0,-11
CC(NC(=O)Nc1ccc([N+](=O)[O-])cc1)C(c1cccs1)N1CCCC1 (stereo unspecified),50*,3,10,0,-1,-9
CCn1c(Cc2ccccc2)n[nH]c1=S,1,-5,-10,7,-3,1
CCc1nonc1NC(=O)c1oc2cc(C)c(Cl)cc2c1C,0,-17,-3,25*,8,-7
CCCCCCCCCCCCCCCC[n+]1ccc(C(N)=O)cc1,1,14,-3,-13,-21,12
O=C(c1cc(-c2ccc(F)cc2)no1)N1CCN(Cc2ccc3c(c2)OCO3)CC1,1,1,-1,-5,9,-8
CC(=O)Nc1ccc(S(=O)(=O)N2CCCC2C(=O)Nc2ccc(F)cc2)cc1 (stereo unspecified),1,-4,-1,4,7,4
CNC(=O)Nc1cc(NC(=O)NC)cc(C(F)(F)F)c1,0,6,2,9,-3,3
COc1ccc(-c2[nH]c(-c3ccc(C)cc3)nc2SCC(=O)NCc2ccco2)cc1OC,0,-9,-2,4,21*,-24
CS(=O)(=O)c1ccc2nc(NC(=O)Nc3ccc(Cl)c(Cl)c3)sc2c1,2,-5,0,0,8,-13
O=C(NCC1CCN(Cc2ccc(F)cc2)CC1)Nc1cc(F)ccc1F,3,8,-5,-4,-10,10
CN1C(=S)SC(C)(C)C1(C)NO (stereo unspecified),1,-12,-1,26*,7,-2
COc1ccc(CNC(=O)Nc2nc(C(N)Cc3ccc(Cl)cc3)cs2)cc1 (stereo unspecified),28,15,5,-1,-4,33*
